The text below walks through data of ChEMBL document CHEMBL1131413, “Mutational evidence for a common kappa antagonist binding pocket in the wild-type kappa and mutant mu[K303E] opioid receptors” (J Med Chem, 1998).

In general, Ki refers to a dissociation constant, usually derived from enzyme kinetics or from competition with a known ligand. Higher therefore signals weaker binding.

Assay [1] addresses Kappa-type opioid receptor (Rattus norvegicus, UniProt P34975). Kind of assay: Effect on binding affinity of mutational exchange of Glu297 in the Opioid receptor kappa 1 in transiently expressed […] cells activity expressed as binding affinity. It counts as cell-based.
The target of assay [2] is Kappa-type opioid receptor (Rattus norvegicus, UniProt P34975, E297K). The assay can be described thus: Mutant factor of the compound against kappa[E297K] with Opioid receptor kappa 1 for binding affinity.
Assay [3] concerns the target Mu-type opioid receptor (Rattus norvegicus, UniProt P33535). The assay can be described thus: Effect on binding affinity of mutational exchange of Lys303 in the Opioid receptor mu 1 in transiently expressed […] cells activity expressed as binding affinity. It counts as cell-based.
Assay [4] addresses Kappa-type opioid receptor (Rattus norvegicus) (UniProt P34975). The assay can be described thus: Effect on binding affinity of mutational exchange of Glu297 in the Opioid receptor kappa 1 in transiently expressed […] cells activity expressed as binding ratio with nor-BNI.
The target in assay [5] is Opioid receptors; delta & kappa (Homo sapiens) (UniProt P41145+P41143). The assay can be described thus: Ratio of Ke value to kappa receptor to that of delta receptor. Type of assay: protein assay. In short, it runs like this: (§1)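 Selectivity ratios were taken from Ke values measured in smooth muscle (100 nM antagonist, 15 min preincubation). Kappa Ke came from guinea-pig ileum with ethylketazocine, mu Ke from guinea-pig ileum with morphine, and delta Ke from mouse vas deferens with DADLE.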

Assay [6] addresses Mu-type opioid receptor (Cavia porcellus) (UniProt P97266). Kind of assay: Opioid antagonist potencies against Opioid receptor mu 1 from guinea pig ileum employing morphine(M) as agonist. It counts as functional, tissue-based. The essentials:
(§2)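 Electrically stimulated guinea-pig ileal longitudinal muscle. Antagonist at 100 nM was incubated 15 min before agonist (ethylketazocine for kappa, morphine for mu). Ke = [antagonist]/(IC50 ratio − 1), where the IC50 ratio is agonist IC50 with antagonist over agonist IC50 alone in the same preparation. Ke is the mean of at least three IC50 ratios.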

The target in assay [7] is Opioid receptors; mu & kappa (Homo sapiens) (UniProt P41145+P35372). The assay can be described thus: Ratio of Ke value to kappa receptor to that of mu receptor. Type of assay: protein assay. The essentials: as §1
Assay [8] concerns the target Kappa-type opioid receptor (Cavia porcellus) (UniProt P41144). Kind of assay: Opioid antagonist potencies against Opioid receptor kappa 1 from guinea pig ileum employing ethylketazocine (EKC) as agonist. Type of assay: functional, tissue-based. In short, it runs like this: as §2
Assay [9] addresses Delta-type opioid receptor (Mus musculus) (UniProt P32300). The assay can be described thus: Opioid antagonist potencies against Opioid receptor delta 1 from mouse vas-deferens preparation employing [D-Ala2,D-Leu5]enkephalin (DADLE) as agonist. Type of assay: functional. In short, it runs like this:
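Electrically stimulated mouse vas deferens. Antagonist at 100 nM was incubated 15 min before the agonist DADLE. Ke = [antagonist]/(IC50 ratio − 1), using agonist IC50 with versus without antagonist in the same preparation. Ke is from an average of at least three IC50 ratios.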

Sequence of Kappa-type opioid receptor (Rattus norvegicus) (P34975 whole entry): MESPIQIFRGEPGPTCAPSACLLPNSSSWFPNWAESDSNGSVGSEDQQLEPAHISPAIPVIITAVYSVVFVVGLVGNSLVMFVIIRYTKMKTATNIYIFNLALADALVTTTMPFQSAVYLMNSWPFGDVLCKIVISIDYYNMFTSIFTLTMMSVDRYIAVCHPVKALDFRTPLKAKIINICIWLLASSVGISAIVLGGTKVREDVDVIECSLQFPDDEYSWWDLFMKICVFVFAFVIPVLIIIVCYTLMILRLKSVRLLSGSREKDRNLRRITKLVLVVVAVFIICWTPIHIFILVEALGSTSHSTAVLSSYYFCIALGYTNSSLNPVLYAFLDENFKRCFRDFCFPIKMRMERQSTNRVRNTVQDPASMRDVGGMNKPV
Sequence of Opioid receptors; mu & kappa (Homo sapiens) (P35372 whole entry, looked up): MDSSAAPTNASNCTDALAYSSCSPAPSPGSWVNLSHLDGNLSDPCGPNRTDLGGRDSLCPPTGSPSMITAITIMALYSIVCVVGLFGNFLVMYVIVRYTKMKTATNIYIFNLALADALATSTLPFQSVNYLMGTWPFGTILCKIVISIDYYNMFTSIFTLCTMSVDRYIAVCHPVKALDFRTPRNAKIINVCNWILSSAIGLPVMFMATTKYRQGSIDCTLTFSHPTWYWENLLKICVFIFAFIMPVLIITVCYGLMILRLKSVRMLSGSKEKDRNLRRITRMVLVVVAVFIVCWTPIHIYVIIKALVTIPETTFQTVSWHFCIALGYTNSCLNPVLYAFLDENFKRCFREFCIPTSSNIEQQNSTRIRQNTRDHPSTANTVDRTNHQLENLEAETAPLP
Sequence of Opioid receptors; mu & kappa (Homo sapiens) (P41145 whole entry, looked up): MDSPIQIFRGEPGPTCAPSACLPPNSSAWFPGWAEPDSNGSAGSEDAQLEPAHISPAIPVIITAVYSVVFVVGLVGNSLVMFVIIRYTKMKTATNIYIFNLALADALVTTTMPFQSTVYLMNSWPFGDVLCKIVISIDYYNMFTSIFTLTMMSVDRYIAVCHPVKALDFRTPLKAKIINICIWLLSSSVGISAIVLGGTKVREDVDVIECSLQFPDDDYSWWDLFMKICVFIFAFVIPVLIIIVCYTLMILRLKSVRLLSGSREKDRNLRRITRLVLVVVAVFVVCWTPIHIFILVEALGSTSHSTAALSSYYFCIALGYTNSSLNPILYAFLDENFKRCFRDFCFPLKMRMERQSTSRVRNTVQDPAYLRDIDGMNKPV
Sequence of Opioid receptors; delta & kappa (Homo sapiens) (P41143 whole entry, looked up): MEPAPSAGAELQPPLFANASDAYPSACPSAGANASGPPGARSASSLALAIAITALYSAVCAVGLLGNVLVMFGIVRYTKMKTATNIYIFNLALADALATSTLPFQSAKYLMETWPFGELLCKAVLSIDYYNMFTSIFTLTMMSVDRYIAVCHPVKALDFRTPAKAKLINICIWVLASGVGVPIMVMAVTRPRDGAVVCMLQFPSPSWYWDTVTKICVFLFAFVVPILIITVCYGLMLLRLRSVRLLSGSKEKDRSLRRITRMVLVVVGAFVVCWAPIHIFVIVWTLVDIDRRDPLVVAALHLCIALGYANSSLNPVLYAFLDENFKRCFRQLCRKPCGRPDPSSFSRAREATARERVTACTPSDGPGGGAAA
Sequence of Opioid receptors; delta & kappa (Homo sapiens) (P41145 whole entry, looked up): as the sequence (P41145 whole entry, looked up) above
Sequence of Kappa-type opioid receptor (Rattus norvegicus, UniProt P34975, E297K) (P34975 whole entry E297K): as the sequence (P34975 whole entry) above, with E297K counted along it
Sequence of Kappa-type opioid receptor (Rattus norvegicus, UniProt P34975) (P34975 whole entry, looked up): as the sequence (P34975 whole entry) above
Sequence of Mu-type opioid receptor (P33535 whole entry, looked up): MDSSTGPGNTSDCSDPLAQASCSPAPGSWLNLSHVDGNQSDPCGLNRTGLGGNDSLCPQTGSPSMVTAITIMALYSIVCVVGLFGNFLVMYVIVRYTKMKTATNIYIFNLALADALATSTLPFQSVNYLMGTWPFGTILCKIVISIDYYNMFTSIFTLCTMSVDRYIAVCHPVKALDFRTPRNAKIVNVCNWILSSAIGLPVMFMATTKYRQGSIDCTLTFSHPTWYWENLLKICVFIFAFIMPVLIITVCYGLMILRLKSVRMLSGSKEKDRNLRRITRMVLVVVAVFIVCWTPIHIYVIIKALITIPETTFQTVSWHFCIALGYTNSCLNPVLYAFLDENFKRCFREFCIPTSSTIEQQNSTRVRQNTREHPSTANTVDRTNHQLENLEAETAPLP
Sequence of Kappa-type opioid receptor (Cavia porcellus) (P41144 whole entry): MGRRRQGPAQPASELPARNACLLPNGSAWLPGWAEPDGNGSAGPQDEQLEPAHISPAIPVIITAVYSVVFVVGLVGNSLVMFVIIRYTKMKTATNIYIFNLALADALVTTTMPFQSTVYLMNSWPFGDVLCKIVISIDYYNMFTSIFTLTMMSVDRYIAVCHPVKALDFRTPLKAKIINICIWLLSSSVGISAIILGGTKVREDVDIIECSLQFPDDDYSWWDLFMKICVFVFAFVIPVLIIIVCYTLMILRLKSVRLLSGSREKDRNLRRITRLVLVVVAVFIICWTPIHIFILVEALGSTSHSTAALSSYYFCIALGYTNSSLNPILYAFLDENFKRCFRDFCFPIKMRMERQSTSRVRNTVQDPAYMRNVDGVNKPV
Sequence of Delta-type opioid receptor (Mus musculus) (P32300 whole entry): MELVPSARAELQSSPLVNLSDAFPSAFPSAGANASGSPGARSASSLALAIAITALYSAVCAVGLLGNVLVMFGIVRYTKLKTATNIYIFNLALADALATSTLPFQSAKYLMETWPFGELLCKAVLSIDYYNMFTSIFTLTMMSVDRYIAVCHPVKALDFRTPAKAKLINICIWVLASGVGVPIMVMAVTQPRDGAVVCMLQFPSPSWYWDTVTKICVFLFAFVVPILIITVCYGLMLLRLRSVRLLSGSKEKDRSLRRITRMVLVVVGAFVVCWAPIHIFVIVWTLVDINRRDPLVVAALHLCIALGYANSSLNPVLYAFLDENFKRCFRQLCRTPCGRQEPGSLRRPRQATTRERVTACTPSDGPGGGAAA
Sequence of Mu-type opioid receptor (Cavia porcellus) (P97266 whole entry): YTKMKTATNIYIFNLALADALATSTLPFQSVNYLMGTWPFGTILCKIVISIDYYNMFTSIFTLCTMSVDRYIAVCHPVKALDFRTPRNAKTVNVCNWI

Turning to `N#CN=C(N)Nc1ccc2[nH]c3c(c2c1)C[C@@]1(O)C2Cc4ccc(O)c5c4[C@@]1(CCN2CC1CC1)[C@H]3O5`, the Ki in assay [1] turned out to be 0.27 nM; in assay [2] it was 2.48 nM; in [3] it was 4.04 nM.
For the compound `Oc1ccc2c3c1O[C@H]1c4[nH]c5c(c4C[C@@]4(O)[C@@H](C2)N(CC2CC2)CC[C@]314)C[C@@]1(O)[C@H]2Cc3ccc(O)c4c3[C@@]1(CCN2CC1CC1)[C@H]5O4`, in assay [4], the Fana was determined as 1.
Consider `N#CN/C(N)=N/c1ccc2[nH]c3c(c2c1)C[C@@]1(O)C2Cc4ccc(O)c5c4[C@@]1(CCN2CC1CC1)[C@H]3O5`, for which the Selectivity in assay [5] was 3; in [7], 5. For the same compound, the figures for the Ke in [6], in assay [8] and in [9] were 16.1 nM, 3.13 nM and 9.08 nM, respectively. Further, the Fana in assay [4] was 2.25.
`N=C(N)Nc1ccc2[nH]c3c(c2c1)C[C@@]1(O)[C@H]2Cc4ccc(O)c5c4[C@@]1(CCN2CC1CC1)[C@H]3O5` [GUANIDINONALTRINDOLE]: the values for the Selectivity in assay [5] and in assay [7] were 799 and 208, respectively. Besides, the Fana in assay [4] is 0.75. In addition, the Ki in assay [1] was 0.09 nM; in [2], 12.9 nM; in assay [3], 9.23 nM.
